ALR H2O2 inh = human ALR oxidase inhibition via reduced H2O2; P55789; purified ALR, DTT oxidation, H2O2 HRP-luminol luminescence; AID 485317; 3.8% of 290,000 active; inhibition, % (no concentration beside the values);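 active = mean replicate inhibition above about 79%, with every replicate also reaching it, limit read from the data; inconclusive = only one of the two criteria met; inactive = mean below limit and not every replicate reaching it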
Target sequence (P55789 whole entry, looked up): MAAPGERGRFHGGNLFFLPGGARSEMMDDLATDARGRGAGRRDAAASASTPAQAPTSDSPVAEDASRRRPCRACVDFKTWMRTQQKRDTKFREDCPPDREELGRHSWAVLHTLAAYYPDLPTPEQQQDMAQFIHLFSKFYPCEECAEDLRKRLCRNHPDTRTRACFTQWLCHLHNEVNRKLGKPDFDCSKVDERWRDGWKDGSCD
T cell modulator = modulates CD8 T cell binding to vesicles; 2C CD8+ T cell-vesicle binding, flow cytometry; stronger effect = lower value; response (vesicle binding), % at 7 µM; 0.068% of 330,000 active;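 active = response, share of CD8 T cells binding vesicles, and their 90th percentile fluorescence all below set limits, cut at about 80% in these data, passing the limit was not always enough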;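 note: values below 100% mean blocked vesicle binding to the CD8+ T cells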
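Incubation: binding step 1.5 h, 37 °C, antibody labelling 20 min, ice; system: murine 2C transgenic CD8+ T lymphocytes; technique: cytometric PE anti-B7-1 and Alexa647 anti-CD8 signals after 1% paraformaldehyde fixation; also added: QL9-charged Drosophila Ld/ICAM-1/B7-1 vesicles; control set: naked versus QL9-loaded vesicles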
N-glyco inh = N-linked glycosylation inhibition; D54 ERlucT glycosylation luciferase reporter, 24 h; percent of 100 nM tunicamycin response; 0.23% of 360,000 active; reporter increase, % at 12.5 µM;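 active = mean luciferase reporter signal, scaled so untreated is 0 and the glycosylation-blocking control 100, at or above a set limit in every replicate; inconclusive = mean reaches the limit but not every replicate does; inactive = mean below the limit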;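 note: luciferase carries N-glycosylation sites so blocking glycosylation raises the light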
Numbers stand for hits; . = inactive; ? = inconclusive; / = not tested or not shown. The entries come from a sample that favours hits as a whole.

SMILES	ALR H2O2 inh	T cell modulator	N-glyco inh
COc1ccc(C=CC(=O)c2ccc([N+](=O)[O-])cc2)cc1	/	/	.
COc1ccc(CNC(=O)c2cccc3c(-c4cccc(C(N)=O)c4)coc23)cc1OC	/	/	59.8
Cc1csc(Nc2ccc(C(=O)O)cc2)n1	/	.	.
CCN(C(=O)CSc1nnc(-c2ccc3c(c2)OCO3)o1)C1CCS(=O)(=O)C1 (configuration not stated)	/	.	.
COc1ccccc1S(=O)(=O)N(C)C[C@@H]1OCc2cnnn2CCCC(=O)N([C@H](C)CO)C[C@H]1C	/	/	.
COc1ccc(N=C(N(C)C)P(=O)(N(C)C)N(C)C)cc1	99.0	.	.
COC(=O)c1ccc(NC(=O)c2ccc(C)cc2)o1	98	.	.
Nc1nc(-c2ccccc2Cl)cs1	/	/	.
COc1cc(F)c(C2=CC(=O)C[C@H](c3ccc4c(c3)OCO4)C2)cc1F	.	.	.
C=C1C(=O)OC2CC1C(OC(C)=O)CC(C)=CCCC(C)=CCCC2(C)O (configuration not stated)	/	/	.
COC(=O)c1ccccc1-c1ccc(C(c2c(C)[nH][nH]c2=O)c2c(C)[nH][nH]c2=O)o1	.	.	29
COc1ccccc1NC(=O)CSC1=NC(=O)C(Cc2ccccc2)C(=O)N1 (configuration not stated)	99	.	.
COc1cccc(CNC(=O)CCC2CCCN(Cc3cc(Cl)ccc3O)C2)c1 (configuration not stated)	.	.	.
COc1ccc(N2CCN(C(=O)CCn3nnc4ccccc43)CC2)cc1	90	.	.
CCc1ccc(C2=CC(c3cc(Br)ccc3F)n3ncnc3N2)cc1 (configuration not stated)	.	.	.
COC(=O)c1ccc(C)c(NS(=O)(=O)c2ccc(OC)cc2)c1	.	.	.
CC(=O)Oc1ccc2c(=O)c(Oc3ccccc3)coc2c1OC(C)=O	99	.	.
N#C/C(=N/O)c1nc(-c2ccc(F)cc2)cs1	98	.	.
CC(=O)N1CCN(c2ccc(NCc3ccccc3)cc2)CC1	99	.	.
Cc1ccc2nc3c(c(Nc4ccccc4)c2c1)CCC3	96.6	.	.
CN1CC(=O)N2C(c3ccc(Cl)cc3)c3[nH]c4ccccc4c3C[C@H]2C1=O (some centres not stated)	99	.	?
COc1ccc(N2C(=O)CC(Nc3ccc(N4CCOCC4)cc3)C2=O)c(OC)c1 (configuration not stated)	98	.	.
Cc1cccc(C(=O)N=c2c(C#N)cc3c(=O)n4cccc(C)c4nc3n2Cc2ccco2)c1	/	.	.
COc1cc(/C=N/NC(=O)c2nnn(-c3nonc3N)c2-c2cccs2)ccc1O	89.3	.	.
CN(Cc1ccccc1)C(=O)Nc1ccc(Cl)cc1	.	.	.
SMILES	ALR H2O2 inh	T cell modulator	N-glyco inh
C=C(CCO)C1=CCN(S(=O)C(C)(C)C)[C@@H]1CCO (some centres not stated)	/	/	.
O=C(NC1CC1)c1cc(-c2ccco2)nc2ccccc12	/	/	.
CC1(C)CC(=O)C2=C(C1)Nc1ccccc1N1C(=O)c3ccccc3C21 (configuration not stated)	.	.	.
C=CCn1c(N)cc(=O)nc1SCC(=O)NC(C)c1ccccc1 (configuration not stated)	.	.	.
Cc1ccc(S(=O)(=O)/C(=C/Cl)NC(=O)c2ccccc2)cc1	/	.	.
O=C(O)c1cccc(S(=O)(=O)Nc2ccc(N3CCCCC3)cc2)c1	99	.	.
O=C1[C@@H]2Cc3c([nH]c4ccccc34)C(c3ccccc3)N2C(=O)CN1C1CC1 (some centres not stated)	.	.	.
CC1(C(=O)NCc2ccco2)Cc2c(-c3cccc(C(N)=O)c3)ccnc2O1 (configuration not stated)	/	/	37.6
CCOc1ccc(NC(=O)CCN2C(=O)c3cccc([N+](=O)[O-])c3C2=O)cc1	.	.	.
CN(C)C(=O)c1cc(C(=O)c2ccc(F)cc2Cl)c[nH]1	/	.	.
Cc1ccccc1OC(=O)n1c(=S)oc2cc(Cl)ccc21	83	.	.
Cc1c(C(=O)N2CCN(c3ccc([N+](=O)[O-])cc3)CC2)sc2ncn(CC(=O)N3CCOCC3)c(=O)c12	.	.	.
Cc1ccc(CN2C3=NCCN3c3ccccc32)cc1	/	.	.
Cc1ccccc1C(=O)Nc1ccc(C(=O)N/N=C/c2ccncc2)cc1	.	.	.
O=C(O)c1cccc(NC(=S)NC(=O)c2ccc(-c3ccccc3)cc2)c1	.	.	.
NC(=O)c1ccc(NC(=O)CSc2nnc(C3CCCCC3)n2N)cc1	.	.	.
CC(=O)Nc1ccc(C(=O)OCC(=O)N2CCN(C(=O)c3ccco3)CC2)cc1	.	.	.
COc1cccc(C(C#N)NCCCNC(C#N)c2cccc(OC)c2OC)c1OC (configuration not stated)	/	/	.
CN(C)/N=C/c1ccc(OC(=O)c2cccc([N+](=O)[O-])c2)cc1	98	.	.
COc1ccc2cc(C(=O)/C=C/c3cc(OC)c(O)c(OC)c3)ccc2c1	.	.	.
COc1ccc(NC(=O)c2ccncc2)cc1S(=O)(=O)N1CCCCC1	/	/	.
OCC[C@@H]1C[C@H](O)[C@@H](O)[C@@]2(CCCCO2)O1	.	.	.
COc1ccc(N/N=C(/C#N)S(=O)(=O)C(C)(C)C)cc1	98	.	.
CCCCn1c(N)c(N(CCOC)C(=O)COC(=O)c2ccccc2NCCO)c(=O)[nH]c1=O	/	/	.
Cc1cccc(NC(=O)CSCC(=O)Nc2ccc(N3CCOCC3)cc2N2CCOCC2)c1	/	/	.
SMILES	ALR H2O2 inh	T cell modulator	N-glyco inh
CC(/C=C/c1ccc(O)cc1)=NNc1ccccc1	/	/	.
COc1ccc(C(=O)NNC(=O)CSc2nnc(COc3ccccc3OC)n2C)cc1	.	.	.
COc1ccc(/C=N/NC(=O)CNC(=O)c2ccc3c(c2)OCCO3)cc1OC	.	.	.
COc1ccc(NCc2nnc(SCC(=O)Nc3ccccc3OC)o2)cc1	.	.	.
Cc1cccc(CCNC(=O)C2CCCN(S(=O)(=O)c3cnc[nH]3)C2)c1 (configuration not stated)	.	.	.
c1ccc(Nc2c3c(nc4ccccc24)CCC3)cc1	/	.	.
O=C(COC(=O)CCc1ccc(S(=O)(=O)N2CCOCC2)cc1)Nc1ccccc1OC(F)F	.	.	.
O=C(NCc1ccccc1)C1CCCN(C(=O)c2ccc(F)cc2)C1 (configuration not stated)	/	/	.
S=C(NCCCCN(Cc1ccc(Cl)cc1)c1ccc(Br)cn1)NCCCc1cnc[nH]1	/	/	.
NC1=NC(=O)/C(=C\c2cc([N+](=O)[O-])ccc2Cl)S1	.	.	.
COc1cc(C=Cc2nnc3c4ccccc4cnn23)cc(OC)c1OC	/	/	.
N#Cc1ccc(/C=C/C(=O)c2ccco2)cc1	.	.	.
COC(=O)c1csc(C2OC(CO)C(O)C2O)n1 (configuration not stated)	/	/	.
O=C(Nc1ccc(O)cc1)/C(=C\c1cccs1)NC(=O)c1ccccc1	100	.	.
Nn1c(SCC(=O)NC(=O)NCc2ccco2)nnc1-c1ccc(OC(F)F)cc1	.	.	.
O=C(N/N=C/c1ccc(O)cc1)c1ccc(NC(=O)c2ccccc2Br)cc1	79	.	.
O=C(Nc1ccccc1)c1nnsc1S(=O)c1ccc(Cl)cc1 (configuration not stated)	98	.	.
COC(=O)CSC1=C(C#N)C(c2ccc3c(c2)OCO3)C2=C(CCCC2=O)N1 (configuration not stated)	98.9	.	.
